Assay outcomes (PubChem BioAssay)
LANA-nucl inh – LANA-nucleosome interaction inhibition. hit rate 0.3% among 51,000. z-score (test concentration not listed). FITC-LANA1-23 / chicken nucleosome fluorescence polarization; stronger effect = lower value;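 active = both repeat wells score below -2 in polarization z-score versus plate sample wells, excluding overly bright wells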
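Assay system: purified chicken nucleosomes with FITC-labelled LANA N-terminal peptide (1-23) / Probe or stimulus: 50 nM FITC-LANA1-23 probe / Compound dosing: pin-transferred compound, 100 nL / Times: compound with peptide–nucleosome mix 10–45 min at room temperature / Technique: fluorescence polarization, 480 nm excitation, 535 nm parallel and perpendicular emission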
Ab BasE inh – blocks the Acinetobacter baumannii siderophore enzyme BasE; inhibition, % (concentration not given with the values); AID 485350; purified BasE, fluorescence polarization binding displacement; hit rate 0.1% among 84,000; in the data active = inhibition above about 25%, passing the limit was not always enough;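 note: 0% = negative plate control signal and 100% = positive plate control signal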
Numbers without * were called inactive; . = no result shown; ! = a repeat was not active. This is one part of a sample in which hits are shown more often than they occur.

SMILES | LANA-nucl inh | Ab BasE inh
COc1cc(C(=O)CSc2nccc(C)n2)cc(OC)c1OC | . | 6
CCOC(=O)/C(C#N)=C\c1cc2ccc(OC)cc2[nH]c1=O | -4.5* | 14
Cc1cc2c(c(=O)[nH]1)C(c1ccncc1)C(C#N)=C(N)O2 (stereo unspecified) | -0.88 | 0
O=C(O)c1ccccc1C1=Nc2ccc(O)cc2Oc2cc(O)ccc21 | -6.1* | 38
O=C(CSc1ccccn1)Nc1ncccn1 | -0.76 | 6
O=C1CSCC(=O)N1c1ccc(Cl)cc1 | -0.77 | 1
CCCCNC(=O)c1nn(-c2ccc(OC)cc2)c(=O)c2ccccc12 | -0.16 | 0
O=c1cc(OCc2ccccc2)c2ccccc2[nH]1 | -0.13 | 1
Cn1cccc1C(=O)OCc1cc(=O)oc2cc(O)ccc12 | . | 2
O=C(/C=C\c1ccco1)Nc1c2c(nn1-c1ccc(Cl)cc1)CSC2 | 0.18 | -14
CCOc1ccc(C(=O)Nc2nc3cc4c(cc3s2)OCO4)cc1 | -2.2* | 1
Cc1ccc(/C=N/n2cnnc2)cc1 | 0.66 | -1
Cc1nn(C)c(C)c1CNC(=O)NC1CCCC1 | -0.6 | -1
NS(=O)(=O)/C=C/c1ccc(Cl)cc1 | . | 0
Cc1[nH]n(-c2ccccc2)c(=O)c1C=Nc1ccc(O)cc1 | . | 53*
Cc1ccc(C(=O)NCC2COc3ccccc3O2)o1 (stereo unspecified) | . | -2
COc1cccc2c1C(=O)c1c(O)c3c(c(O)c1C2=O)C[C@@](O)(C(=O)CO)C[C@@H]3O[C@H]1C[C@H](N)[C@@H](O)[C@H](C)O1 | -11 | .
N#C/C(=C\C=C\c1ccco1)C(N)=S | -0.63 | 33*
Nc1nnc(-c2cccs2)c(=O)n1N | . | 31*
Cc1ccc(C(C)C)c(OCC(=O)OCC(N)=O)c1 | . | 1
C=CCn1c(C)c(/C=C/C2=CCN(C)CC2)c2ccccc21 | -10 | -20
O=C(OCC(=O)N(Cc1ccccc1)C1CCS(=O)(=O)C1)c1ccccc1C(F)(F)F (stereo unspecified) | . | 3
COc1ccc(/C=C(\C#N)C(=O)Nc2nc(OC)cc(OC)n2)cc1 | . | -2
Cn1c(SCc2ccccc2Cl)nnc1-c1oc2nc(-c3ccccc3)cc(-c3ccco3)c2c1N | -0.26 | -7
Nc1ccc(OCC2CCCO2)cc1 (stereo unspecified) | 0.34 | -2
SMILES | LANA-nucl inh | Ab BasE inh
CCOc1ccc(NC(=O)COC(=O)c2cccc(OC)c2)cc1 | . | -1
Cc1nc(SCC(=O)NC2CCCC2)[nH]c(=O)c1Cc1ccccc1 | 1.3 | 1
c1ccc(-c2nnc(OCC3CCCO3)c3ccccc23)cc1 (stereo unspecified) | . | 28*
CCNC(=S)N1CCN(S(=O)(=O)c2ccc(C)cc2)CC1 | . | -3
CCOC(=O)c1cc2c(=O)n3ccccc3nc2n(C2CCCCC2)c1=NC(=O)c1cccnc1 | -2.6* | 2
COC(=O)C(NC(=O)CC12CC3CC(CC(C3)C1)C2)C(C)C (stereo unspecified) | -0.67 | 4
N#Cc1cnn2cc(CCCO)c(C(F)(F)F)nc12 | -1.6 | .
CCCN1c2ccccc2NC1NC(=O)CCN(c1ccc(OC)cc1)S(=O)(=O)c1ccc(C)cc1 (stereo unspecified) | . | 1
O=C(Cn1ccc(=O)[nH]c1=O)OCc1c(Cl)cccc1Cl | . | 1
O=c1c(O)c(-c2ccc(O)c(O)c2)oc2cc(O)cc(O)c12 | 0.82 | 29*!
Cc1ccn(-c2ccc(NC(=O)C3CC3)cc2)n1 | -0.28 | -2
Cc1ccnc(SCC(=O)c2ccc(Br)cc2)n1 | -0.93 | 44*
O=C(CSc1n[nH]c(Cc2ccccc2)n1)NC1CCCCC1 | -2.4* | 2
Cc1nn(C)c2c(=O)c(=O)c2n(C)[nH]1 | -3.6* | 5
